Measurements published in ChEMBL document CHEMBL1139266, “Sulfonamido-aryl ethers as bradykinin B1 receptor antagonists” (Bioorg Med Chem Lett, 2009).
pKi: −log10 of the molar value.

Tests used:
[1] = target: T1, B1 bradykinin receptor (Homo sapiens, UniProt P46663); test: Displacement of [3H]desArg from human B1 in human WI 38 cells; format: cell-based
T1 sequence (P46663 whole entry): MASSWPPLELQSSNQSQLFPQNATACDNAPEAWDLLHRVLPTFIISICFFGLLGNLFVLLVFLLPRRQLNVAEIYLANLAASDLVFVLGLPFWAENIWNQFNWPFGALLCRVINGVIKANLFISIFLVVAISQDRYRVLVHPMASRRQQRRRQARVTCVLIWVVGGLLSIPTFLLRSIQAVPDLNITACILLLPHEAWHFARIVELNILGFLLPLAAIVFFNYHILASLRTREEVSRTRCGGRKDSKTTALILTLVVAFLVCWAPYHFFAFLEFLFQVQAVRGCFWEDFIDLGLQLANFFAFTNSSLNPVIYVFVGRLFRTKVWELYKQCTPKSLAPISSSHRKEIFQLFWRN
How it was run: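 WI-38 fibroblasts, 50,000/well, grown overnight and primed with IL-1b 100 units/mL for 3 h to induce B1. Binding used ~1 nM [3H]-desArg10kallidin in HEPES/HBSS pH 7.4 with phenanthroline and bacitracin, 1 h at 4 °C, 0.5% final DMSO. Nonspecific binding was defined with 3 µM desArg10kallidin. Cells washed, SDS-solubilized and scintillation counted; logistic fit gave IC50, converted to Ki, ≥3 determinations.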

[2] = target: T1, B1 bradykinin receptor; test: Antagonist activity at human cloned B1 receptor expressed in african green monkey COS7 cells by calcium mobilization assay; format: functional, cell-based, COS-7
How it was run: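 Cos-7 cells (DMEM, 10% FBS, 37 °C, 6% CO2) transiently electroporated with 16 µg human B1 cDNA plus 50 µg aequorin cDNA, plated 12,000 cells/well and used 2–3 days later. Compounds serially diluted from 2 mM DMSO stocks in half-log steps, six concentrations in triplicate. Coelenterazine-loaded cells received compounds in HEPES assay buffer. Read-out was aequorin calcium luminescence, with desArg10HOE140 standards for basal and partial inhibition. Ki reported.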

Row | Structure (SMILES) | pKi [1] | pKi [2]
1 | CC(C)COc1ccc(CN(CC(=O)NCc2ccccc2Cl)S(=O)(=O)c2ccc(CN3CCN(C)CC3)cc2)cc1Cl | 7.68 | 6.73
2 | COc1cc(CN(CC(=O)NCc2ccccc2Cl)S(=O)(=O)c2ccc(CN3CCN(C)CC3)cc2)ccc1OCC(C)C | 7.96 | 7.43
3 | COc1cc(CN(CC(=O)NCc2ccccc2Cl)S(=O)(=O)c2ccc(CN3CCCCC3)cc2)ccc1OCC(C)C | 7.47 | 6.57
4 | COc1ccccc1CCNC(=O)CN(CCOc1ccc2c(c1)OCO2)S(=O)(=O)c1ccc(Cl)cc1Cl | 6.68 | 
5 | COCCCNC(=O)CN(CCOc1ccc2c(c1)CCC2)S(=O)(=O)c1ccc(Cl)cc1Cl | 5.92 | 
6 | CNC(=O)CN(CCOc1ccc2c(c1)CCC2)S(=O)(=O)c1ccc(Cl)cc1Cl | 5.66 | 
7 | COc1cc(CN(CC(=O)NCc2ccccc2Cl)S(=O)(=O)c2ccc(CN3CCOCC3)cc2)ccc1OCC(C)C | 6.83 | 6.33
8 | COc1cc(CN(CC(=O)NCc2ccccc2Cl)S(=O)(=O)c2ccc(CN(C)C)cc2)ccc1OCC(C)C | 7.03 | 6.30

The remaining molecules from weak to strong by pKi [1], led by results:

Row | pKi [1] | pKi [2] | Structure (SMILES)
9 | 4.89 |  | O=C(O)CCNC(=O)CN(CCOc1ccccc1)S(=O)(=O)c1ccc(Cl)cc1Cl
10 | 5.80 |  | O=C(O)CCNC(=O)CN(CCOc1ccc2c(c1)OCO2)S(=O)(=O)c1ccc(Cl)cc1Cl
11 | 5.96 |  | O=C(O)CCNC(=O)CN(CCOc1cccc(Cl)c1)S(=O)(=O)c1ccc(Cl)cc1Cl
12 | 6.39 |  | O=C(O)CCNC(=O)CN(CCOc1ccc2c(c1)CCC2)S(=O)(=O)c1ccc(Cl)cc1Cl
13 | 6.95 |  | CC(C)COc1ccc(CN(CC(=O)NCc2ccccc2Cl)S(=O)(=O)c2ccc(CN3CCN(C)CC3)cc2)cc1
